Results as given in ChEMBL document CHEMBL3804757, “Cystoseira usneoides: A Brown Alga Rich in Antioxidant and Anti-inflammatory Meroditerpenoids” (J Nat Prod, 2016).

Key:
[1] = Cytotoxicity against human THP1 cells assessed as cell viability at 5 to 10 uM after 48 hrs by SRB assay; assay type: cell-based; conditions: thp-1, 48 h
[2] = Antioxidant activity assessed as ABTS free radical scavenging activity after 6 mins by ABTS free radical decolorization assay relative to Trolox; assay type: physicochemical; set-up: concentration or dose not given beside the values; conditions: 0.1 h
In short: (§1)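 ABTS•+ generated by mixing 7 mM ABTS with 2.45 mM potassium persulfate (1:1) and holding 12–18 h in the dark at room temperature. It was then diluted in EtOH to A734 0.70 ± 0.02. 100 μL ethanolic compound was added to 2 mL of radical solution, and A734 read after 6 min against an EtOH control. % inhibition = [(A0−A1)/A0]×100, done in triplicate; Trolox served as standard.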

[3] = Antiinflammatory activity against human THP1 cells assessed as inhibition of LPS-induced TNFalpha production pretreated for 1 hr before LPS challenge at 10 uM measured after 24 hrs by ELISA; assay type: functional, THP-1; set-up: scale not given: the % may be the effect or the level left
In short: (§2)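 THP-1 cells (RPMI 1640, 10% FBS) differentiated to macrophages with PMA 0.2 μM final for 3 days, washed with cold PBS, then pre-incubated 1 h with compound diluted from DMSO stocks (0.1% DMSO). Stimulated with LPS at 1 μg/mL final. Supernatants taken after 24 h and TNF-α measured by ELISA. Dexamethasone 1 μM as positive control; an unstimulated control was included. Values are mean ± SE of four determinations.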

[4] = Antiinflammatory activity against human THP1 cells assessed as inhibition of LPS-induced TNFalpha production pretreated for 1 hr before LPS challenge at 8 uM measured after 24 hrs by ELISA; assay type: functional, THP-1; set-up: scale not given: the % may be the effect or the level left; in short: as §2
[5] = Antiinflammatory activity against human THP1 cells assessed as inhibition of LPS-induced TNFalpha production pretreated for 1 hr before LPS challenge at 5 uM measured after 24 hrs by ELISA; assay type: functional, THP-1; set-up: scale not given: the % may be the effect or the level left; in short: as §2
[6] = Antioxidant activity assessed as ABTS free radical scavenging activity after 6 mins by ABTS free radical decolorization assay; assay type: physicochemical; in short: as §1

Row | Activity [2] | EC50 [6] | Compound | Activity [1] | Activity [3] | Activity [4] | Activity [5]
1 | 37% | – | COc1c(C)cc(O)cc1C/C=C(\C)CC(=O)/C=C(\C)CC/C=C(\C)CCC(O)C(C)(C)O (stereo not drawn) | Non-toxic | 21% | – | –
2 | 37% | – | COc1c(C)cc(O)cc1C/C=C(\C)CC(=O)/C=C(/C)CCCC(C)C(=O)CC(O)C(C)(C)O (stereo not drawn) | Non-toxic | – | 21% | –
3 | 62% | – | COc1c(C)cc(O)cc1C/C=C(\C)CC(=O)/C=C(/C)CCC[C@@]1(C)O[C@H](C(C)(C)O)C[C@H]1O | Non-toxic | – | 21% | –
4 | 81% | – | C/C(=C/C(=O)C/C(C)=C/Cc1cc(O)cc(C)c1O)CCCC(C)(O)C(=O)/C=C/C(C)(C)O (stereo not drawn) | Non-toxic | 81% | – | –
5 | 37% | – | COc1c(C)cc(O)cc1C/C=C(\C)CC(=O)/C=C(/C)CC/C=C(\C)C(O)CC1OC1(C)C (stereo not drawn) | Non-toxic | – | 21% | –
6 | 87% | – | C/C(=C\C(=O)C/C(C)=C/Cc1cc(O)cc(C)c1O)CCCC(C)(O)C(=O)/C=C/C(C)(C)O (stereo not drawn) | Non-toxic | 69% | – | –
7 | 62% | – | COc1c(C)cc(O)cc1C/C=C(\C)CC(=O)/C=C(\C)C(O)CCC(C)(O)C(=O)/C=C/C(C)(C)O (stereo not drawn) | Non-toxic | – | 79% | –
8 | 62% | – | COc1c(C)cc(O)cc1C/C=C(\C)CC(=O)/C=C(/C)CCC[C@@]1(C)O[C@@H](C(C)(C)O)CC1=O | – | – | – | –
9 | 77% | – | C/C(=C/C(=O)C/C(C)=C/Cc1cc(O)cc(C)c1O)CCCC(C)C(=O)/C=C/C(C)(C)O (stereo not drawn) | Non-toxic | 21% | – | –
10 | 62% | – | COc1c(C)cc(O)cc1C/C=C(\C)CC(=O)/C=C(/C)CC/C=C(\C)CCC(O)C(C)(C)O (stereo not drawn) | Non-toxic | – | – | 59%
11 | 77% | – | C/C(=C\C(=O)C/C(C)=C/Cc1cc(O)cc(C)c1O)CCCC(C)C(=O)/C=C/C(C)(C)O (stereo not drawn) | Non-toxic | – | – | 53%
12 | 37% | – | COc1c(C)cc(O)cc1C/C=C(\C)CC(=O)/C=C(\C)CCC[C@@]1(C)O[C@@H](C(C)(C)O)CC1=O | – | – | – | –
13 | – | 12 µM | Cc1c(C)c2c(c(C)c1O)CCC(C)(C(=O)O)O2 (stereo not drawn) [TROLOX] | – | – | – | –
